# Measurements taken from ChEMBL document CHEMBL1147391, “Isolation of echinocystic acid-3-O-sulfate, a new triterpene, from Tetrapleura tetraptera, and evaluation of the mutagenic potential of molluscicidal extracts and isolates” (J Nat Prod, 1993).
# Activity calls are given as the source filed them. No cut-off for these calls is given here.
# Assays:
# Salmonella typhimurium [1] = experiment: Bactericidal activity against Salmonella Typhimurium […] assessed as survival at 0.3125 mg/ml after 48 to 60 hrs in absence of rat S9 liver homogenate relative to control; assay type: functional, organism-based; conditions: Salmonella enterica subsp. enterica serovar Typhimurium
# Procedure, shortened: (§1)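 TM677 (pKM101) exposed to test substance in DMSO with or without S-9 from livers of Aroclor 1254-pretreated rats, 2 h at 37°, quenched with PBS, centrifuged, diluted and plated in triplicate without 8-azaguanine. Colonies scored after 48–60 h at 37°. Survival is expressed relative to a DMSO-only control after correction for dilution.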
# Salmonella typhimurium [2] = experiment: Bactericidal activity against Salmonella Typhimurium […] assessed as survival at 0.625 mg/ml after 48 to 60 hrs in absence of rat S9 liver homogenate relative to control; assay type: functional, organism-based; conditions: Salmonella enterica subsp. enterica serovar Typhimurium; procedure, shortened: as §1
# Salmonella typhimurium [3] = experiment: Bactericidal activity against Salmonella Typhimurium […] assessed as survival at 1.25 mg/ml after 48 to 60 hrs in absence of rat S9 liver homogenate relative to control; assay type: functional, organism-based; conditions: Salmonella enterica subsp. enterica serovar Typhimurium; procedure, shortened: as §1
# Biomphalaria glabrata [4] = experiment: Molluscicidal activity against Biomphalaria glabrata assessed as mortality at 20 ppm after 24 hrs; assay type: functional
# Procedure, shortened: (§2)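 Lab-bred B. glabrata (about 12 mm shell diameter), five snails per test, tested in duplicate at 21–22°. Samples dissolved in MeOH and diluted in dechlorinated tap water, final MeOH ≤1% v/v. Snails immersed 24 h, rinsed, then held 24 h in clean water. Death means no heartbeat under a dissecting microscope. Negative control was 1% MeOH.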
# Salmonella typhimurium [5] = experiment: Bactericidal activity against Salmonella Typhimurium […] assessed as survival at 5 mg/ml after 48 to 60 hrs in absence of rat S9 liver homogenate relative to control; assay type: functional, organism-based; conditions: Salmonella enterica subsp. enterica serovar Typhimurium; procedure, shortened: as §1
# Salmonella typhimurium [6] = experiment: Bactericidal activity against Salmonella Typhimurium […] assessed as survival at 2.5 mg/ml after 48 to 60 hrs in absence of rat S9 liver homogenate relative to control; assay type: functional, organism-based; conditions: Salmonella enterica subsp. enterica serovar Typhimurium; procedure, shortened: as §1
# Salmonella typhimurium [7] = experiment: Forward mutagenic activity in Salmonella Typhimurium […] assessed as mutant fraction at 0.3125 mg/ml after 2 hrs in absence of rat S9 liver homogenate; assay type: toxicity, organism-based; conditions: salmonella enterica subsp. enterica serovar typhimurium
# Procedure, shortened: (§3)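 Forward mutation assay in S. typhimurium TM677 carrying pKM101, with or without Aroclor 1254-induced rat liver S-9 (9000×g). Substance in DMSO incubated with bacteria 2 h at 37°, quenched with PBS and plated in triplicate with and without 8-azaguanine, then grown 48–60 h at 37°. Mutant fraction is the mean 8-azaguanine-resistant colony count over the mean count without 8-azaguanine, corrected for dilution.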
# Salmonella typhimurium [8] = experiment: Forward mutagenic activity in Salmonella Typhimurium […] assessed as mutant fraction at 0.625 mg/ml after 2 hrs in absence of rat S9 liver homogenate; assay type: toxicity, organism-based; conditions: salmonella enterica subsp. enterica serovar typhimurium; procedure, shortened: as §3
# Salmonella typhimurium [9] = experiment: Forward mutagenic activity in Salmonella Typhimurium […] assessed as mutant fraction at 1.25 mg/ml after 2 hrs in absence of rat S9 liver homogenate; assay type: toxicity, organism-based; conditions: salmonella enterica subsp. enterica serovar typhimurium; procedure, shortened: as §3
# Salmonella typhimurium [10] = experiment: Forward mutagenic activity in Salmonella Typhimurium […] assessed as mutant fraction at 2.5 mg/ml after 2 hrs in absence of rat S9 liver homogenate; assay type: toxicity, organism-based; conditions: salmonella enterica subsp. enterica serovar typhimurium; procedure, shortened: as §3
# Salmonella typhimurium [11] = experiment: Forward mutagenic activity in Salmonella Typhimurium […] assessed as mutant fraction at 5 mg/ml after 2 hrs in absence of rat S9 liver homogenate; assay type: toxicity, organism-based; conditions: salmonella enterica subsp. enterica serovar typhimurium; procedure, shortened: as §3
# Salmonella typhimurium [12] = experiment: Bactericidal activity against Salmonella Typhimurium […] assessed as survival at 0.3125 mg/ml after 48 to 60 hrs in presence of rat S9 liver homogenate relative to control; assay type: functional, organism-based; conditions: Salmonella enterica subsp. enterica serovar Typhimurium, Liver S9 fraction; procedure, shortened: as §1
# Salmonella typhimurium [13] = experiment: Bactericidal activity against Salmonella Typhimurium […] assessed as survival at 0.625 mg/ml after 48 to 60 hrs in presence of rat S9 liver homogenate relative to control; assay type: functional, organism-based; conditions: Salmonella enterica subsp. enterica serovar Typhimurium, Liver S9 fraction; procedure, shortened: as §1
# Salmonella typhimurium [14] = experiment: Bactericidal activity against Salmonella Typhimurium […] assessed as survival at 1.25 mg/ml after 48 to 60 hrs in presence of rat S9 liver homogenate relative to control; assay type: functional, organism-based; conditions: Salmonella enterica subsp. enterica serovar Typhimurium, Liver S9 fraction; procedure, shortened: as §1
# Salmonella typhimurium [15] = experiment: Bactericidal activity against Salmonella Typhimurium […] assessed as survival at 5 mg/ml after 48 to 60 hrs in presence of rat S9 liver homogenate relative to control; assay type: functional, organism-based; conditions: Salmonella enterica subsp. enterica serovar Typhimurium, Liver S9 fraction; procedure, shortened: as §1
# Salmonella typhimurium [16] = experiment: Bactericidal activity against Salmonella Typhimurium […] assessed as survival at 2.5 mg/ml after 48 to 60 hrs in presence of rat S9 liver homogenate relative to control; assay type: functional, organism-based; conditions: Salmonella enterica subsp. enterica serovar Typhimurium, Liver S9 fraction; procedure, shortened: as §1
# Biomphalaria glabrata [17] = experiment: Molluscicidal activity against Biomphalaria glabrata assessed as mortality at 15 ppm after 24 hrs; assay type: functional; procedure, shortened: as §2
# Salmonella typhimurium [18] = experiment: Forward mutagenic activity in Salmonella Typhimurium […] assessed as mutant fraction at 0.3125 mg/ml after 2 hrs in presence of rat S9 liver homogenate; assay type: toxicity, organism-based; conditions: salmonella enterica subsp. enterica serovar typhimurium; procedure, shortened: as §3
# Salmonella typhimurium [19] = experiment: Forward mutagenic activity in Salmonella Typhimurium […] assessed as mutant fraction at 0.625 mg/ml after 2 hrs in presence of rat S9 liver homogenate; assay type: toxicity, organism-based; conditions: salmonella enterica subsp. enterica serovar typhimurium; procedure, shortened: as §3
# Salmonella typhimurium [20] = experiment: Forward mutagenic activity in Salmonella Typhimurium […] assessed as mutant fraction at 1.25 mg/ml after 2 hrs in presence of rat S9 liver homogenate; assay type: toxicity, organism-based; conditions: salmonella enterica subsp. enterica serovar typhimurium; procedure, shortened: as §3
# Salmonella typhimurium [21] = experiment: Forward mutagenic activity in Salmonella Typhimurium […] assessed as mutant fraction at 2.5 mg/ml after 2 hrs in presence of rat S9 liver homogenate; assay type: toxicity, organism-based; conditions: salmonella enterica subsp. enterica serovar typhimurium; procedure, shortened: as §3
# Salmonella typhimurium [22] = experiment: Forward mutagenic activity in Salmonella Typhimurium […] assessed as mutant fraction at 5 mg/ml after 2 hrs in presence of rat S9 liver homogenate; assay type: toxicity, organism-based; conditions: salmonella enterica subsp. enterica serovar typhimurium; procedure, shortened: as §3
# Biomphalaria glabrata [23] = experiment: Molluscicidal activity against Biomphalaria glabrata assessed as mortality at 1.25 ppm after 24 hrs; assay type: functional; procedure, shortened: as §2
# Salmonella typhimurium [24] = experiment: Bactericidal activity against Salmonella Typhimurium […] assessed as survival at 0.58 mg/ml after 48 to 60 hrs in absence of rat S9 liver homogenate; assay type: functional, organism-based; conditions: Salmonella enterica subsp. enterica serovar Typhimurium
# Procedure, shortened: (§4)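 Forward mutation assay in S. typhimurium TM677 carrying plasmid pKM101, without S-9. Bacteria were mixed with MEM, test substance added in DMSO, and incubated 2 h at 37°. The mix was quenched with PBS, pelleted, diluted and plated in triplicate without 8-azaguanine. Colonies were counted after 48–60 h at 37°. Survival was dilution-corrected and taken relative to a DMSO-only control.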
# Salmonella typhimurium [25] = experiment: Bactericidal activity against Salmonella Typhimurium […] assessed as survival at 5.8 mg/ml after 48 to 60 hrs in absence of rat S9 liver homogenate; assay type: functional, organism-based; conditions: Salmonella enterica subsp. enterica serovar Typhimurium; procedure, shortened: as §4
# Salmonella typhimurium [26] = experiment: Bactericidal activity against Salmonella Typhimurium […] assessed as survival at 0.5 mg/ml after 48 to 60 hrs in presence of rat S9 liver homogenate; assay type: functional, organism-based; conditions: Salmonella enterica subsp. enterica serovar Typhimurium, Liver S9 fraction
# Procedure, shortened: (§5)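 TM677 (pKM101) forward mutation assay run with a 9000×g liver supernatant (S-9) from Aroclor 1254-pretreated rats. Test substance was added in DMSO and incubated 2 h at 37°, then quenched with PBS. Cells were pelleted, diluted and plated in triplicate without 8-azaguanine, and colonies counted after 48–60 h at 37°. Survival was dilution-corrected and taken relative to a DMSO solvent control.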
# Salmonella typhimurium [27] = experiment: Bactericidal activity against Salmonella Typhimurium […] assessed as survival at 50 mg/ml after 48 to 60 hrs in presence of rat S9 liver homogenate; assay type: functional, organism-based; conditions: Salmonella enterica subsp. enterica serovar Typhimurium, Liver S9 fraction; procedure, shortened: as §5
# Salmonella typhimurium [28] = experiment: Bactericidal activity against Salmonella Typhimurium […] assessed as survival at 0.058 mg/ml after 48 to 60 hrs in absence of rat S9 liver homogenate; assay type: functional, organism-based; conditions: Salmonella enterica subsp. enterica serovar Typhimurium; procedure, shortened: as §4
Compound,Activity (Salmonella typhimurium [1]) [%],Activity (Salmonella typhimurium [2]) [%],Activity (Salmonella typhimurium [3]) [%],Activity (Biomphalaria glabrata [4]),Activity (Salmonella typhimurium [5]) [%],Activity (Salmonella typhimurium [6]) [%],Activity (Salmonella typhimurium [7]),Activity (Salmonella typhimurium [8]),Activity (Salmonella typhimurium [9]),Activity (Salmonella typhimurium [10]),Activity (Salmonella typhimurium [11]),Activity (Salmonella typhimurium [12]) [%],Activity (Salmonella typhimurium [13]) [%],Activity (Salmonella typhimurium [14]) [%],Activity (Salmonella typhimurium [15]),Activity (Salmonella typhimurium [16]) [%],Activity (Salmonella typhimurium [18]),Activity (Salmonella typhimurium [19]),Activity (Salmonella typhimurium [20]),Activity (Salmonella typhimurium [21]),other results
CC(=O)N[C@H]1[C@H](O[C@H]2CC[C@]3(C)[C@H]4CC=C5[C@H]6CC(C)(C)CC[C@]6(C(=O)O)CC[C@@]5(C)[C@]4(C)CC[C@H]3C2(C)C)O[C@H](CO[C@@H]2O[C@H](CO)[C@@H](O)[C@H](O)[C@H]2O)[C@@H](O)[C@@H]1O,100,100,100,100%,100,100,4.1,4.2,4,3.1,5,–,–,–,–,–,–,–,–,–,–
CC(=O)N[C@H]1[C@H](O[C@H]2CC[C@]3(C)[C@H]4CC=C5[C@H]6CC(C)(C)CC[C@]6(C(=O)O)[C@H](O)C[C@@]5(C)[C@]4(C)CC[C@H]3C2(C)C)O[C@H](CO)[C@@H](O)[C@@H]1O,100,100,100,–,100,100,4.9,5.4,5.4,4.7,4.7,100,100,200,100%,100,3.2,3.1,2.6,2.9,Activity (Biomphalaria glabrata [17]): 100%; Activity (Salmonella typhimurium [22]): 4.6
CC(=O)N[C@H]1[C@H](O[C@H]2CC[C@]3(C)[C@H]4CC=C5[C@H]6CC(C)(C)CC[C@]6(C(=O)O)CC[C@@]5(C)[C@]4(C)CC[C@H]3C2(C)C)O[C@H](CO)[C@@H](O)[C@@H]1O [ARIDANIN],89,98,100,–,100,100,4.5,5.6,4.1,3.3,4.2,100,100,100,100%,100,2.5,2.9,3.2,2.8,Activity (Biomphalaria glabrata [23]): 100%; Activity (Salmonella typhimurium [22]): 4
CC1(C)CC[C@]2(C(=O)O)[C@H](O)C[C@]3(C)C(=CC[C@@H]4[C@@]5(C)CC[C@H](OS(=O)(=O)O)C(C)(C)[C@@H]5CC[C@]43C)[C@H]2C1,–,–,–,Non-toxic,–,–,–,–,–,–,–,–,–,–,inactive,–,–,–,–,–,Activity (Salmonella typhimurium [24]): inactive; Activity (Salmonella typhimurium [25]): inactive; Activity (Salmonella typhimurium [26]): inactive; Activity (Salmonella typhimurium [27]): inactive; Activity (Salmonella typhimurium [28]): inactive
